In brackets after ≈: the same amount, converted by molar mass.
Key:
Format in all cases: functional
Staphylococcus aureus [1] = experiment: Antibacterial activity against tetracycline-susceptible Staphylococcus aureus ATCC 13709 Smith isolate SA100
Method in brief: (§1)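 Broth microdilution MIC following CLSI methods in cation-adjusted Mueller Hinton broth, prepared fresh and held at 4 °C before testing. Defibrinated horse blood added to the medium where appropriate. Runs accepted when quality control ranges for comparator antibiotics and ATCC QC strains were met.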

Staphylococcus aureus [2] = experiment: Antibacterial activity against tetracycline-resistant Staphylococcus aureus isolate SA161 expressing TetM gene; method in brief: as §1
Staphylococcus aureus [3] = experiment: Antibacterial activity against tetracycline-resistant Staphylococcus aureus isolate SA158 expressing TetK gene
Streptococcus pneumoniae [4] = experiment: Antibacterial activity against Streptococcus pneumoniae ATCC 49619 isolate 106
Method in brief: (§2)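 MIC by broth microdilution in liquid medium per CLSI, in cation-adjusted Mueller Hinton broth made fresh and held at 4 °C before testing. Horse blood (defibrinated) added to the medium where appropriate. Runs were accepted only when the comparator antibiotics and ATCC QC strains fell within their recommended ranges.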

Streptococcus pneumoniae [5] = experiment: Antibacterial activity against tetracycline-resistant Streptococcus pneumoniae isolate 160 expressing tetM gene
Escherichia coli [6] = experiment: Antibacterial activity against Escherichia coli ATCC 25922 isolate 107; method in brief: as §2
Escherichia coli [7] = experiment: Antibacterial activity against Escherichia coli isolate EC155 expressing tetA gene; method in brief: as §2
Klebsiella pneumoniae = experiment: Antibacterial activity against Klebsiella pneumoniae ATCC 13883; method in brief: as §2

| SMILES | MIC (Staphylococcus aureus [1]) [µg/mL] | MIC (Staphylococcus aureus [2]) [µg/mL] | MIC (Staphylococcus aureus [3]) [µg/mL] | MIC (Streptococcus pneumoniae [4]) [µg/mL] | MIC (Streptococcus pneumoniae [5]) [µg/mL] | MIC (Escherichia coli [6]) [µg/mL] | MIC (Escherichia coli [7]) [µg/mL] | MIC (Klebsiella pneumoniae) [µg/mL] |
| --- | --- | --- | --- | --- | --- | --- | --- | --- |
| CN(C)[C@@H]1C(O)=C(C(N)=O)C(=O)[C@@]2(O)C(O)=C3C(=O)c4c(O)c(NC(=O)CNC(C)(C)C)cc(F)c4C[C@H]3C[C@@H]12 | 0.25 (≈ 0.446 µM) | 0.25 (≈ 0.446 µM) | 0.063 (≈ 0.112 µM) | 0.016 (≈ 0.0285 µM) | 0.016 (≈ 0.0285 µM) | 0.25 (≈ 0.446 µM) | 2 (≈ 3.57 µM) | 1 (≈ 1.78 µM) |
| CN(C)[C@@H]1C(O)=C(C(N)=O)C(=O)[C@@]2(O)C(O)=C3C(=O)c4c(O)c(NC(=O)[C@H]5CCCN5C)cc(F)c4C[C@H]3C[C@@H]12 | 2 (≈ 3.58 µM) | 2 (≈ 3.58 µM) | 2 (≈ 3.58 µM) | 0.25 (≈ 0.448 µM) | 0.25 (≈ 0.448 µM) | 2 (≈ 3.58 µM) | 16 (≈ 28.6 µM) | 4 (≈ 7.16 µM) |
| CC(C)N1CCC[C@H]1C(=O)Nc1cc(F)c2c(c1O)C(=O)C1=C(O)[C@]3(O)C(=O)C(C(N)=O)=C(O)[C@@H](N(C)C)[C@@H]3C[C@@H]1C2 | 0.5 (≈ 0.852 µM) | 1 (≈ 1.7 µM) | 0.25 (≈ 0.426 µM) | ≤ 0.016 | ≤ 0.016 | 2 (≈ 3.41 µM) | 8 (≈ 13.6 µM) | – |
| CN(C)[C@@H]1C(O)=C(C(N)=O)C(=O)[C@@]2(O)C(O)=C3C(=O)c4c(O)c(NC(=O)[C@@H]5C[C@@H](F)CN5C)cc(F)c4C[C@H]3C[C@@H]12 | 0.5 (≈ 0.867 µM) | 2 (≈ 3.47 µM) | 1 (≈ 1.73 µM) | 0.063 (≈ 0.109 µM) | 0.063 (≈ 0.109 µM) | 4 (≈ 6.94 µM) | > 32 | 8 (≈ 13.9 µM) |
| CN(C)[C@@H]1C(O)=C(C(N)=O)C(=O)[C@@]2(O)C(O)=C3C(=O)c4c(O)c(NC(=O)[C@@H]5CC(F)(F)CN5C)cc(F)c4C[C@H]3C[C@@H]12 | 1 (≈ 1.68 µM) | 1 (≈ 1.68 µM) | 1 (≈ 1.68 µM) | 0.5 (≈ 0.841 µM) | 0.5 (≈ 0.841 µM) | > 32 | > 32 | > 32 |
| CN(C)[C@@H]1C(O)=C(C(N)=O)C(=O)[C@@]2(O)C(O)=C3C(=O)c4c(O)c(NC(=O)[C@@H]5CCCCN5)cc(F)c4C[C@H]3C[C@@H]12 | 0.5 (≈ 0.895 µM) | 1 (≈ 1.79 µM) | 0.25 (≈ 0.448 µM) | 0.031 (≈ 0.0555 µM) | 0.063 (≈ 0.113 µM) | 0.5 (≈ 0.895 µM) | 8 (≈ 14.3 µM) | 2 (≈ 3.58 µM) |
| CN(C)[C@@H]1C(O)=C(C(N)=O)C(=O)[C@@]2(O)C(O)=C3C(=O)c4c(O)c(NC(=O)[C@@H]5CCCCN5C)cc(F)c4C[C@H]3C[C@@H]12 | 2 (≈ 3.49 µM) | 8 (≈ 14 µM) | 1 (≈ 1.75 µM) | 0.13 (≈ 0.227 µM) | 0.25 (≈ 0.437 µM) | 0.5 (≈ 0.873 µM) | > 32 | 2 (≈ 3.49 µM) |
| CN(C)[C@@H]1C(O)=C(C(N)=O)C(=O)[C@@]2(O)C(O)=C3C(=O)c4c(O)c(NC(=O)[C@H]5CCCCN5)cc(F)c4C[C@H]3C[C@@H]12 | 2 (≈ 3.58 µM) | 2 (≈ 3.58 µM) | 2 (≈ 3.58 µM) | 0.5 (≈ 0.895 µM) | 0.5 (≈ 0.895 µM) | 4 (≈ 7.16 µM) | > 32 | 16 (≈ 28.6 µM) |
| CN(C)[C@@H]1C(O)=C(C(N)=O)C(=O)[C@@]2(O)C(O)=C3C(=O)c4c(O)c(NC(=O)c5cccn5C)cc(F)c4C[C@H]3C[C@@H]12 | 0.25 (≈ 0.451 µM) | 0.5 (≈ 0.902 µM) | 0.5 (≈ 0.902 µM) | 8 (≈ 14.4 µM) | 8 (≈ 14.4 µM) | > 32 | > 32 | > 32 |
| CN(C)c1cc(F)c2c(c1O)C(=O)C1=C(O)[C@]3(O)C(=O)C(C(N)=O)=C(O)[C@@H](N(C)C)[C@@H]3C[C@@H]1C2 | 1 (≈ 2.1 µM) | 4 (≈ 8.41 µM) | 4 (≈ 8.41 µM) | 0.25 (≈ 0.526 µM) | 4 (≈ 8.41 µM) | 4 (≈ 8.41 µM) | 32 (≈ 67.3 µM) | 8 (≈ 16.8 µM) |
| Cc1cc(C(=O)Nc2cc(F)c3c(c2O)C(=O)C2=C(O)[C@]4(O)C(=O)C(C(N)=O)=C(O)[C@@H](N(C)C)[C@@H]4C[C@@H]2C3)no1 | 0.25 (≈ 0.449 µM) | 0.5 (≈ 0.898 µM) | 0.5 (≈ 0.898 µM) | 2 (≈ 3.59 µM) | 2 (≈ 3.59 µM) | > 32 | > 32 | > 32 |
| CN(C)[C@@H]1C(O)=C(C(N)=O)C(=O)[C@@]2(O)C(O)=C3C(=O)c4c(O)c(NC(=O)c5ccn(C)n5)cc(F)c4C[C@H]3C[C@@H]12 | 0.5 (≈ 0.9 µM) | 0.5 (≈ 0.9 µM) | 1 (≈ 1.8 µM) | 1 (≈ 1.8 µM) | 2 (≈ 3.6 µM) | > 32 | > 32 | > 32 |
| CN(C)[C@@H]1C(O)=C(C(N)=O)C(=O)[C@@]2(O)C(O)=C3C(=O)c4c(O)c(NC(=O)[C@@H]5CCN5)cc(F)c4C[C@H]3C[C@@H]12 | 0.25 (≈ 0.471 µM) | 0.13 (≈ 0.245 µM) | 0.5 (≈ 0.942 µM) | 0.16 (≈ 0.302 µM) | 0.031 (≈ 0.0584 µM) | 0.25 (≈ 0.471 µM) | 16 (≈ 30.2 µM) | 1 (≈ 1.88 µM) |
| CN(C)[C@@H]1C(O)=C(C(N)=O)C(=O)[C@@]2(O)C(O)=C3C(=O)c4c(O)c(NS(=O)(=O)c5ccccc5)cc(F)c4C[C@H]3C[C@@H]12 | 0.5 (≈ 0.851 µM) | 1 (≈ 1.7 µM) | 0.5 (≈ 0.851 µM) | 0.25 (≈ 0.425 µM) | 0.25 (≈ 0.425 µM) | 32 (≈ 54.5 µM) | > 32 | > 32 |
| CN(C)[C@@H]1C(O)=C(C(N)=O)C(=O)[C@@]2(O)C(O)=C3C(=O)c4c(O)c(NS(=O)(=O)c5cccs5)cc(F)c4C[C@H]3C[C@@H]12 | 0.5 (≈ 0.842 µM) | 1 (≈ 1.68 µM) | 0.5 (≈ 0.842 µM) | 0.25 (≈ 0.421 µM) | 1 (≈ 1.68 µM) | > 32 | > 32 | > 32 |
| CN(C)[C@@H]1C(O)=C(C(N)=O)C(=O)[C@@]2(O)C(O)=C3C(=O)c4c(O)c(Nc5ccncn5)cc(F)c4C[C@H]3C[C@@H]12 | 0.25 (≈ 0.476 µM) | 2 (≈ 3.81 µM) | 2 (≈ 3.81 µM) | 0.063 (≈ 0.12 µM) | 0.5 (≈ 0.951 µM) | 2 (≈ 3.81 µM) | > 32 | 8 (≈ 15.2 µM) |
| CN(C)[C@@H]1C(O)=C(C(N)=O)C(=O)[C@@]2(O)C(O)=C3C(=O)c4c(O)c(NCCNC(C)(C)C)cc(F)c4C[C@H]3C[C@@H]12 | 1 (≈ 1.83 µM) | 4 (≈ 7.32 µM) | 1 (≈ 1.83 µM) | 0.125 (≈ 0.229 µM) | 0.25 (≈ 0.457 µM) | 2 (≈ 3.66 µM) | 16 (≈ 29.3 µM) | 8 (≈ 14.6 µM) |
| CN(C)[C@@H]1C(O)=C(C(N)=O)C(=O)[C@@]2(O)C(O)=C3C(=O)c4c(O)c(N)cc(F)c4C[C@H]3C[C@@H]12 | 0.25 (≈ 0.559 µM) | 2 (≈ 4.47 µM) | 2 (≈ 4.47 µM) | 0.25 (≈ 0.559 µM) | 4 (≈ 8.94 µM) | 2 (≈ 4.47 µM) | 32 (≈ 71.5 µM) | 4 (≈ 8.94 µM) |
| CN(C)[C@@H]1C(O)=C(C(N)=O)C(=O)[C@@]2(O)C(O)=C3C(=O)c4c(O)c(NC(=O)c5ccccc5)cc(F)c4C[C@H]3C[C@@H]12 | 0.25 (≈ 0.453 µM) | 0.25 (≈ 0.453 µM) | 0.5 (≈ 0.907 µM) | 16 (≈ 29 µM) | 16 (≈ 29 µM) | > 32 | > 32 | > 32 |
| CN(C)[C@@H]1C(O)=C(C(N)=O)C(=O)[C@@]2(O)C(O)=C3C(=O)c4c(O)c(NC(=O)c5cccc(C(F)(F)F)c5)cc(F)c4C[C@H]3C[C@@H]12 | 0.25 (≈ 0.404 µM) | 0.5 (≈ 0.807 µM) | 0.13 (≈ 0.21 µM) | > 32 | > 32 | > 32 | > 32 | > 32 |
| COc1cccc(C(=O)Nc2cc(F)c3c(c2O)C(=O)C2=C(O)[C@]4(O)C(=O)C(C(N)=O)=C(O)[C@@H](N(C)C)[C@@H]4C[C@@H]2C3)c1 | 0.13 (≈ 0.224 µM) | 0.25 (≈ 0.43 µM) | 0.13 (≈ 0.224 µM) | > 32 | > 32 | > 32 | > 32 | > 32 |
| CN(C)c1ccccc1C(=O)Nc1cc(F)c2c(c1O)C(=O)C1=C(O)[C@]3(O)C(=O)C(C(N)=O)=C(O)[C@@H](N(C)C)[C@@H]3C[C@@H]1C2 | 0.13 (≈ 0.219 µM) | 0.13 (≈ 0.219 µM) | 0.063 (≈ 0.106 µM) | 32 (≈ 53.8 µM) | > 32 | > 32 | > 32 | > 32 |
| CN(C)c1cccc(C(=O)Nc2cc(F)c3c(c2O)C(=O)C2=C(O)[C@]4(O)C(=O)C(C(N)=O)=C(O)[C@@H](N(C)C)[C@@H]4C[C@@H]2C3)c1 | 0.13 (≈ 0.219 µM) | 0.13 (≈ 0.219 µM) | 0.13 (≈ 0.219 µM) | > 32 | > 32 | > 32 | > 32 | > 32 |
| CN(C)c1ccc(C(=O)Nc2cc(F)c3c(c2O)C(=O)C2=C(O)[C@]4(O)C(=O)C(C(N)=O)=C(O)[C@@H](N(C)C)[C@@H]4C[C@@H]2C3)cc1 | 0.063 (≈ 0.106 µM) | 0.063 (≈ 0.106 µM) | 0.063 (≈ 0.106 µM) | 2 (≈ 3.36 µM) | 8 (≈ 13.5 µM) | > 32 | > 32 | > 32 |
| CN(C)[C@@H]1C(O)=C(C(N)=O)C(=O)[C@@]2(O)C(O)=C3C(=O)c4c(O)c(NC(=O)c5cccs5)cc(F)c4C[C@H]3C[C@@H]12 | 0.13 (≈ 0.233 µM) | 0.25 (≈ 0.448 µM) | 0.5 (≈ 0.897 µM) | 16 (≈ 28.7 µM) | 16 (≈ 28.7 µM) | > 32 | > 32 | > 32 |
| CN(C)[C@@H]1C(O)=C(C(N)=O)C(=O)[C@@]2(O)C(O)=C3C(=O)c4c(O)c(NC(=O)c5cccnc5)cc(F)c4C[C@H]3C[C@@H]12 | 2 (≈ 3.62 µM) | 4 (≈ 7.24 µM) | 16 (≈ 29 µM) | 1 (≈ 1.81 µM) | 2 (≈ 3.62 µM) | > 32 | > 32 | > 32 |
| CN(C)[C@@H]1C(O)=C(C(N)=O)C(=O)[C@@]2(O)C(O)=C3C(=O)c4c(O)c(NC(=O)[C@H]5CCCN5)cc(F)c4C[C@H]3C[C@@H]12 | 2 (≈ 3.67 µM) | 2 (≈ 3.67 µM) | 4 (≈ 7.35 µM) | 0.13 (≈ 0.239 µM) | 0.5 (≈ 0.918 µM) | 4 (≈ 7.35 µM) | 32 (≈ 58.8 µM) | 8 (≈ 14.7 µM) |

Reference: ChEMBL document CHEMBL2057101, “Fluorocyclines. 2. Optimization of the C-9 side-chain for antibacterial activity and oral efficacy” (J Med Chem, 2012)
